Measured values published in ChEMBL document CHEMBL4477183, “Antimicrobial Peptide from the Wild Bee Hylaeus signatus Venom and Its Analogues: Structure-Activity Study and Synergistic Effect with Antibiotics” (J Nat Prod, 2016).
Values after ≈ are worked out from the molar mass of the structure shown. Active and inactive are the calls of the source. No cut-off for these calls is given here. Non-standard residues stand in square brackets, D forms with d. Residues, ends and D or L forms follow the SMILES beside them. ξ: configuration not given here. ξNle = CCCCC(N)C(=O)O

Columns and labels:
Pseudomonas aeruginosa [1] = experiment: Induction of cell permeabilization in Pseudomonas aeruginosa assessed as propidium iodide uptake at 4 uM after 10 mins; assay type: functional, organism-based
Staphylococcus aureus [2] = experiment: Antimicrobial activity against Staphylococcus aureus clinical isolates assessed as FIC index in presence of amoxicillin after 20 hrs by drop diffusion test; assay type: functional
Staphylococcus aureus [3] = experiment: Antimicrobial activity against Staphylococcus aureus clinical isolates from university hospital in Motol assessed as reduction in bacterial growth after 20 hrs by drop diffusion test; assay type: functional
[4] = test system: Staphylococcus epidermidis; experiment: Antimicrobial activity against Staphylococcus epidermidis assessed as reduction in bacterial growth after 20 hrs by broth microdilution assay
Staphylococcus aureus [5] = experiment: Antimicrobial activity against Staphylococcus aureus clinical isolates from Liberec regional hospital assessed as reduction in bacterial growth after 20 hrs by […]; assay type: functional
Outline: (§1)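 Broth microdilution in LB (YPG for C. albicans) with 2-fold serial dilutions, final 0.1–100 μM. Mid-log cells grown 3–5 h at 37 °C were added at about 5 × 10^5 cfu/mL, then incubated 20 h at 37 °C with shaking. A540 was read every 15 min to build growth curves. Medium with cells served as growth control; at least three runs in duplicate.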

Pseudomonas aeruginosa [6] = experiment: Antimicrobial activity against Pseudomonas aeruginosa clinical isolates assessed as reduction in bacterial growth after 20 hrs by […]; assay type: functional; outline: as §1
[7] = Hemolytic activity in human type RBC after 1 hr; assay type: ADME, cell-based, Erythrocyte; conditions: red blood cells (erythrocytes), read-out: LC50
Outline: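 Peptides at 2.5–400 μM were incubated with a 4% suspension of human erythrocytes in physiological solution for 1 h at 37 °C, then centrifuged at 250g for 5 min; supernatant A540 was read. Saline-treated cells gave 0% lysis and 0.2% Triton X-100 gave 100%. LC50 is the concentration lysing 50% of cells; duplicates in at least two independent experiments.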

Micrococcus luteus = experiment: Antimicrobial activity against Micrococcus luteus assessed as reduction in bacterial growth after 20 hrs by […]; assay type: functional; outline: as §1
Pseudomonas aeruginosa [8] = experiment: Antimicrobial activity against Pseudomonas aeruginosa 5482 assessed as reduction in bacterial growth after 20 hrs […]; assay type: functional; conditions: Pseudomonas aeruginosa, 5482, 20 h; outline: as §1
Pseudomonas aeruginosa [9] = experiment: Antimicrobial activity against Pseudomonas aeruginosa clinical isolates assessed as FIC index in presence of rifampicin after 20 hrs by drop diffusion test; assay type: functional
Bacillus subtilis = experiment: Antimicrobial activity against Bacillus subtilis assessed as reduction in bacterial growth after 20 hrs by […]; assay type: functional; outline: as §1
Pseudomonas aeruginosa [10] = experiment: Antimicrobial activity against Pseudomonas aeruginosa clinical isolates assessed as FIC index in presence of tetracycline after 20 hrs by drop diffusion test; assay type: functional
Staphylococcus aureus [11] = experiment: Antimicrobial activity against Staphylococcus aureus 6271 assessed as reduction in bacterial growth after 20 hrs by broth microdilution assay; conditions: Staphylococcus aureus, 6271, 20 h
Escherichia coli = experiment: Antimicrobial activity against Escherichia coli assessed as reduction in bacterial growth after 20 hrs by […]; assay type: functional; outline: as §1
Candida albicans = experiment: Antifungal activity against Candida albicans assessed as reduction in fungal growth after 20 hrs by […]; assay type: functional; outline: as §1
Pseudomonas aeruginosa [12] = experiment: Bactericidal activity against Pseudomonas aeruginosa assessed as induction of bacteria killing at 20 uM after 4 hrs by time kill assay; assay type: functional, organism-based
Outline: (§2)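 P. aeruginosa grown at 37 °C with shaking to mid-log phase, then diluted in fresh LB to about 5 × 10^5 cfu/mL. This inoculum was mixed 1:1 with LB containing the agent and shaken at 37 °C for 4 h. Samples were taken at 0–240 min, serially diluted in 0.9% NaCl and plated on LB agar overnight at 37 °C; viable counts are given as cfu/mL. LB-only growth control; means of four independent runs, SEM.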

Staphylococcus aureus [13] = experiment: Antimicrobial activity against Staphylococcus aureus clinical isolates from Liberec regional hospital assessed as reduction in bacterial growth after 20 hrs by broth microdilution assay
Pseudomonas aeruginosa [14] = experiment: Bactericidal activity against Pseudomonas aeruginosa assessed as reduction in bacterial count at 20 uM after 4 hrs by time kill assay; assay type: functional
Outline: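 P. aeruginosa inoculum about 5 × 10^5 cfu/mL in LB mixed 1:1 with LB alone or LB containing test agent at final 8, 24, 80 or 20 μM. Incubation was at 37 °C with shaking for 4 h. Aliquots taken at 0–240 min were serially diluted in 0.9% NaCl and plated on LB agar overnight at 37 °C. Viable cfu/mL were counted; means of four independent measurements.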

Pseudomonas aeruginosa [15] = experiment: Bacteriostatic activity against Pseudomonas aeruginosa assessed as induction of bacteria killing at 80 uM after 60 mins by time kill assay; assay type: functional, organism-based; outline: as §2
Pseudomonas aeruginosa [16] = experiment: Bacteriostatic activity against Pseudomonas aeruginosa assessed as induction of bacteria killing at 80 uM after 3 hrs by time kill assay; assay type: functional, organism-based; outline: as §2

## CCCCCCCCN=c1ccn(CCCCCCCCCCn2ccc(=NCCCCCCCC)cc2)cc1
Pseudomonas aeruginosa [1]
  Activity: Active

## CCCCC(NC(=O)[C@H](CC(C)C)NC(=O)[C@H](CO)NC(=O)[C@H](CO)NC(=O)C(CCCC)NC(=O)[C@@H](NC(=O)CN)[C@@H](C)CC)C(=O)N[C@@H](CCCCN)C(=O)N[C@@H](CCCCN)C(=O)N[C@@H](CC(C)C)C(=O)N[C@@H](CCCCN)C(=O)N[C@@H](CCCCN)C(=O)N[C@H](C(=O)N[C@H](C(=O)N[C@@H](C)C(N)=O)[C@@H](C)CC)[C@@H](C)CC (some centres not stated) (H-GI[ξNle]SSL[ξNle]KKLKKIIA-NH2)
Staphylococcus aureus [2]
  fractional inhibitory concentration index (FICI): 0.55
Staphylococcus aureus [3]
  MIC: 6.7 µM (≈ 10.9 µg/mL)
[4]
  MIC: 2.5 µM (≈ 4.06 µg/mL)
Staphylococcus aureus [5]
  MIC: 4 µM (≈ 6.5 µg/mL)
Pseudomonas aeruginosa [6]
  MIC: 7.9 µM (≈ 12.8 µg/mL)
[7]
  HC50 at 1 h: 373 µM
Micrococcus luteus
  MIC: ≤ 3 µM
Pseudomonas aeruginosa [8]
  MIC: 4 µM (≈ 6.5 µg/mL)
Pseudomonas aeruginosa [9]
  fractional inhibitory concentration index (FICI): 0.93
Bacillus subtilis
  MIC: ≤ 7 µM
Pseudomonas aeruginosa [10]
  fractional inhibitory concentration index (FICI): 0.58
Staphylococcus aureus [11]
  MIC: 13 µM (≈ 21.1 µg/mL)
Escherichia coli
  MIC: 10 µM (≈ 16.2 µg/mL)
Candida albicans
  MIC: 10 µM (≈ 16.2 µg/mL)

## CO[C@H]1/C=C/O[C@@]2(C)Oc3c(C)c(O)c4c(O)c(c(/C=N/N5CCN(C)CC5)c(O)c4c3C2=O)NC(=O)/C(C)=C\C=C\[C@H](C)[C@H](O)[C@@H](C)[C@@H](O)[C@@H](C)[C@H](OC(C)=O)[C@@H]1C [RIFAMPIN]
Pseudomonas aeruginosa [12]
  Activity: Active
Staphylococcus aureus [13]
  MIC: < 0.1 µM
Staphylococcus aureus [3]
  MIC: < 0.1 µM
[4]
  MIC: < 0.1 µM
Pseudomonas aeruginosa [6]
  MIC: 19 µM (≈ 15.6 µg/mL)
Pseudomonas aeruginosa [8]
  MIC: 27 µM (≈ 22.2 µg/mL)
Pseudomonas aeruginosa [14]
  fold change (FC): 3
Staphylococcus aureus [11]
  MIC: < 0.1 µM
Escherichia coli
  MIC: 10 µM (≈ 8.23 µg/mL)

## CN(C)[C@@H]1C(O)=C(C(N)=O)C(=O)[C@@]2(O)C(O)=C3C(=O)c4c(O)cccc4[C@@](C)(O)[C@H]3C[C@@H]12 [TETRACYCLINE]
Staphylococcus aureus [13]
  MIC: 1.1 µM (≈ 0.489 µg/mL)
Pseudomonas aeruginosa [15]
  Activity: inactive
Staphylococcus aureus [3]
  MIC: 2 µM (≈ 0.889 µg/mL)
[4]
  MIC: > 100 µM
Pseudomonas aeruginosa [6]
  MIC: 70 µM (≈ 31.1 µg/mL)
[7]
  HC50 at 1 h: > 200 µM
Pseudomonas aeruginosa [8]
  MIC: 29 µM (≈ 12.9 µg/mL)
Pseudomonas aeruginosa [16]
  Activity: Active
Staphylococcus aureus [11]
  MIC: 0.9 µM (≈ 0.4 µg/mL)
Escherichia coli
  MIC: 2.7 µM (≈ 1.2 µg/mL)

## H-GILKSLLKKLKKIIAK-NH2
Staphylococcus aureus [2]
  fractional inhibitory concentration index (FICI): 0.54
Staphylococcus aureus [3]
  MIC: 10 µM
[4]
  MIC: 2.2 µM
Staphylococcus aureus [5]
  MIC: 4.3 µM
Pseudomonas aeruginosa [6]
  MIC: 8.9 µM
[7]
  HC50 at 1 h: > 400 µM
Micrococcus luteus
  MIC: ≤ 3 µM
Pseudomonas aeruginosa [8]
  MIC: 5 µM
Pseudomonas aeruginosa [9]
  fractional inhibitory concentration index (FICI): 0.33
Bacillus subtilis
  MIC: ≤ 7 µM
Pseudomonas aeruginosa [10]
  fractional inhibitory concentration index (FICI): 0.52
Staphylococcus aureus [11]
  MIC: 17 µM
Escherichia coli
  MIC: 10 µM
Candida albicans
  MIC: 24 µM

## H-GILSKLLKKLKKIIAK-NH2
Staphylococcus aureus [2]
  fractional inhibitory concentration index (FICI): 0.33
Staphylococcus aureus [3]
  MIC: 10 µM
[4]
  MIC: 1.8 µM
Staphylococcus aureus [5]
  MIC: 5.9 µM
Pseudomonas aeruginosa [6]
  MIC: 8.5 µM
[7]
  HC50 at 1 h: > 400 µM
Micrococcus luteus
  MIC: ≤ 3 µM
Pseudomonas aeruginosa [8]
  MIC: 4.5 µM
Pseudomonas aeruginosa [9]
  fractional inhibitory concentration index (FICI): 0.34
Bacillus subtilis
  MIC: ≤ 7 µM
Pseudomonas aeruginosa [10]
  fractional inhibitory concentration index (FICI): 0.65
Staphylococcus aureus [11]
  MIC: 23 µM
Escherichia coli
  MIC: 18 µM
Candida albicans
  MIC: 45 µM
